Experimental data pooled from the literature.
In brackets after ≈: the same amount, converted by molar mass.

With `C=CCCCCCCCCC(=O)C(F)(F)P(=O)(O)O` the MIC was 200 µg/mL (Bacillus subtilis; microbial growth; ATCC23857).
`CCCCCOc1ccc(-c2cc(-c3ccc(C(=O)N[C@H]4C[C@@H](O)[C@@H](O)NC(=O)[C@@H]5[C@@H](O)[C@@H](C)CN5C(=O)[C@H]([C@H](O)CC(N)=O)NC(=O)[C@H]([C@H](O)[C@@H](O)c5ccc(O)c(OS(=O)(=O)O)c5)NC(=O)[C@@H]5C[C@@H](O)CN5C(=O)[C@H]([C@@H](C)O)NC4=O)cc3)no2)cc1` has an MIC50 of 0.06 µg/mL (Nakaseomyces glabratus; microbial growth).
`CC(=O)C1=C(O)C(CC(C)C)NC1=O` (stereo not drawn) gave an MIC of greater than 200 µg/mL (Proteus vulgaris; microbial growth; ATCC33420).
With `CCCC[C@H]1CN(c2cccc(OC(F)(F)F)c2)C(=O)CN1Cc1cncn1Cc1ccc(Br)cc1` the MIC was 3 to 6 µM (Cryptococcus neoformans; microbial growth, broth dilution).
`CCOC(=O)c1ccccc1S(=O)(=O)NC(=O)Nc1nc(Cl)cc(OC)n1` gave an MIC50 of 5.6 µM (Nakaseomyces glabratus; microbial growth, broth dilution; 48 h).
The MIC of `CCCCCC/C=C\CCCCCCCCCC(=O)CP(=O)(O)O` is reported as 25 µg/mL (Bacillus subtilis; microbial growth; ATCC23857).
The IC50 of `CC(C)CCCCCCCCCCCCCCc1cc(O)cc(O)c1` is reported as 20.3 µM (Listeria monocytogenes; microbial growth; ATCC19115).
The inhibition zone of `CC1(C)S[C@@H]2[C@H](NC(=O)[C@H](N)c3ccccc3)C(=O)N2[C@H]1C(=O)O` is reported as 27 mm (Listeria monocytogenes; microbial growth, well diffusion; ATCC7644; 60000 µg/mL).
For `CCCCCCCCCCCCCCCc1cc(O)cc(O)c1`, the IC50 was greater than 200 µM (Listeria monocytogenes; microbial growth; ATCC19115).
For `O=C(CCCCCCCCCCOc1ccccc1)CP(=O)(O)O`, the MIC was greater than 200 µg/mL (Bacillus subtilis; microbial growth; ATCC23857).
For `Cc1ccccc1C(=O)NN=Cc1ccc(O)c(Br)c1`, the MFC was 4 µg/mL (≈ 12 µM) (Cryptococcus neoformans; microbial killing).
`CCCCCCCCCCCCCCCC(=O)C(F)(F)P(=O)(O)O` gave an MIC of 200 µg/mL (Bacillus subtilis; microbial growth; ATCC23857).
`CC[C@H](C)C[C@H](C)CCCCCCCCC(=O)N[C@H]1C[C@@H](O)[C@@H](NCCN)NC(=O)[C@@H]2[C@@H](O)CCN2C(=O)[C@H]([C@H](O)CCN)NC(=O)[C@H]([C@H](O)[C@@H](O)c2ccc(O)cc2)NC(=O)[C@@H]2C[C@@H](O)CN2C(=O)[C@H]([C@@H](C)O)NC1=O` gave an MIC50 of 0.125 µg/mL (Nakaseomyces glabratus; microbial growth, broth dilution; MY1381).
`CCCCCCCC/C=C\CCCCCCCCNC(=O)CP(=O)(O)O` gave an MIC of 200 µg/mL (Bacillus subtilis; microbial growth; ATCC23857).
`CC(C)C(C)CCCCCCCCCCCc1cc(O)cc(O)c1` (stereo not drawn) has an IC50 of 34.2 µM (Listeria monocytogenes; microbial growth; ATCC19115).
